Laboratory results taken from ChEMBL document CHEMBL5321263, “Metabolomics-Guided Discovery, Isolation, Structure Elucidation, and Bioactivity of Myropeptins C-E from Myrothecium inundatum” (J Nat Prod, 2023).
In brackets after ≈: the same amount, converted by molar mass. Activity calls are given as the source filed them. The rule behind the calls is not given here. Where a SMILES comes first, the peptide text is derived from it. [ ]: non-standard residue; d: D form. The star is where a group is joined. Lauroyl = CCCCCCCCCCCC(=O)*; Decanoyl = CCCCCCCCCC(=O)*; Aib = CC(C)(N)C(=O)O; βAla = NCCC(=O)O

Legend:
MDA-MB-231 = test: Antiproliferative activity against human MDA-MB-231 cells measured after 24 hrs by MTT assay; format: functional, cell-based; details: MDA-MB-231, 24 h
Method in brief: (§1)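 MTT read-out after 24 h; HCT-116 (7000 cells/well) or MDA-MB-231 (8000 cells/well) in DMEM with 10% FBS, 37 °C, 5% CO2, plated overnight before dosing; MTT 0.5 mg/ml final, 2 h at 37 °C; formazan dissolved in DMSO, A550; vehicle (0.5% DMSO) set as 100% growth; biological triplicates, two technical replicates.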

[1] = Toxicity in human SK-MEL-5 cells assessed as calcium influx-mediated cell rupture at 16 uM measured upto 120 secs by fluorescence based analysis; details: sk-mel-5, 2 min, time < 120 sec
[2] = Toxicity in zebra fish AB embryo assessed as mortality incubated for 48 hrs; set-up: species or system Danio rerio; details: zebrafish
HCT-116 = test: Antiproliferative activity against human HCT-116 cells measured after 24 hrs by MTT assay; format: functional, cell-based; details: HCT-116, 24 h; method in brief: as §1
[3] = Hemolytic activity in sheep erythrocytes assessed as hemolysis incubated for 1 hr by microplate reader based analysis; format: toxicity, cell-based, Ovis aries, Erythrocyte
Method in brief: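 Defibrinated sheep blood washed 3× in PBS, diluted 1:500 (~8×10^7 cells/mL); 190 μL suspension plus 10 μL 20-fold compound stock in PBS + 0.5% DMSO, 1 h at 37 °C; centrifuged, supernatant OD450; 0.1% Triton X-100 positive control; three independent experiments.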

[4] = Toxicity in zebra fish AB embryo assessed as mortality at 10 uM incubated for 48 hrs relative to control; set-up: species or system Danio rerio; details: zebrafish, read-out: Activity
Staphylococcus aureus [5] = test: Antimicrobial activity against multidrug resistant Staphylococcus aureus ATCC BAA-44 measured after 16 hrs by CLSI protocol based method; format: functional
OVCAR-8 = test: Antiproliferative activity against human OVCAR-8 cells measured after 24 hrs by MTT assay; format: functional; details: read-out: LC50 (the source's name)
Staphylococcus aureus [6] = test: Antimicrobial activity against methicillin resistant Staphylococcus aureus ATCC BAA41 measured after 16 hrs by CLSI protocol based method; format: functional
Staphylococcus aureus [7] = test: Antimicrobial activity against Staphylococcus aureus ATCC 25923 measured after 16 hrs by CLSI protocol based method; format: functional
[Candida] auris = Antimicrobial activity against Candida auris CDCB11903 measured after 16 hrs by CLSI protocol based method; format: functional; details: Candidozyma auris
SK-MEL-5 [8] = test: Induction of mitochondrial membrane potential in human SK-MEL-5 cells assessed as reduction in accumulation of dye at 1 uM measured after 30 mins by […] staining based confocal microscopy analysis; format: functional, cell-based
Method in brief: (§2)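 SK-Mel-5 on poly-L-lysine-coated coverslips, 24 h; 30 min at 37 °C with 2 μM MitoOrange, 0.1% Hoechst 33342 and 1 μM compound, 0.1% DMSO or 50 μM FCCP; washed in warm PBS with CaCl2/MgCl2; confocal imaging, 20x objective, transmitted light plus MitoOrange CMTMRos and Hoechst channels.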

SK-MEL-5 [9] = test: Induction of apoptosis in human SK-MEL-5 cells assessed as early apoptosis at 1 to 4 uM measured after 3 hrs by Annexin V-FITC/propidium iodide staining based flow cytometric analysis; format: functional, cell-based; details: dose 1-4 µM
Method in brief: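 SK-Mel-5 (1 × 10^6 cells per T25) grown 24 h, then treated 3 h in medium at 1 or 4 μM; 0.5% DMSO vehicle, 5 μM camptothecin control; trypsinised, washed, stained with FITC-annexin V and propidium iodide 15 min at RT in the dark, analysed by flow cytometry within 1 h.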

SK-MEL-5 [10] = test: Induction of apoptosis in human SK-MEL-5 cells assessed as membrane blebbing at 1 uM measured after 30 mins by confocal microscopy based analysis; format: functional, cell-based; method in brief: as §2
SK-MEL-5 [11] = test: Induction of calcium influx in human SK-MEL-5 cells assessed as increase in fluorescence at 1 to 4 uM measured upto 120 secs by fluorescence based assay; format: functional, cell-based; details: dose 1-4 µM, time <= 120.0 sec
[12] = Toxicity in zebra fish AB embryo assessed as mortality at 50 uM incubated for 48 hrs relative to control; set-up: species or system Danio rerio; details: zebrafish, read-out: Activity

Compound | IC50 (MDA-MB-231) [µM] | IC50 (HCT-116) [µM] | IC50 at 1 h [3] [µM] | MIC (Staphylococcus aureus [5]) [µg/mL] | MIC (Staphylococcus aureus [6]) [µg/mL] | MIC (Staphylococcus aureus [7]) [µg/mL] | MIC ([Candida] auris) [µg/mL] | further results
CCCCCCCCCCCC(=O)NC(C)(C)C(=O)N1CCC[C@H]1C(=O)NC(C)(C)C(=O)NC(C)(C)C(=O)N1CCC[C@H]1C(=O)NC(C)(C)C(=O)NC(C)(C)C(=O)N1CCC[C@H]1C(=O)N[C@@H](C)C(=O)NC(C)(C)C(=O)NCCC(=O)N[C@@H](C)C(=O)NC(C)(C)C(=O)NC(C)(C)C(=O)NCCC(=O)NC(C)(C)C(=O)NC(C)(C)C(=O)NC(C)(C)C(=O)N[C@@H](C)C(=O)NCCC(=O)O [listing 1 of 2 here] | 1.5 | 1.2 | 1.5 | – | – | – | – | Activity [1]: Toxic; EC50 at 48 h [2]: 5 µM; mortality at 48 h, 10 µM [4]: 100%
CCCCCCCCCCCC(=O)NC(C)(C)C(=O)N1CCC[C@H]1C(=O)NC(C)(C)C(=O)NC(C)(C)C(=O)N1CCC[C@H]1C(=O)NC(C)(C)C(=O)NC(C)(C)C(=O)N1CCC[C@H]1C(=O)N[C@@H](C)C(=O)NC(C)(C)C(=O)NCCC(=O)N[C@@H](C)C(=O)NC(C)(C)C(=O)NC(C)(C)C(=O)NCCC(=O)NC(C)(C)C(=O)NC(C)(C)C(=O)NC(C)(C)C(=O)N[C@@H](C)C(=O)NCCC(=O)O [listing 2 of 2 here] | – | – | – | 4 (≈ 2.16 µM) | 4 (≈ 2.16 µM) | 4 (≈ 2.16 µM) | 4 (≈ 2.16 µM) | CC50 (OVCAR-8): > 16 µM
COc1cccc2c1[C@H](OC)[C@]13O[C@@]1(C2=O)[C@H](O)[C@H](C)[C@@](O)(C(=O)[C@@H]1O[C@H]1C)[C@@H]3O | 0.6 | 1.3 | – | – | – | – | – | –
CCCCCCCCCCCC(=O)NC(C)(C)C(=O)N1CCC[C@@H]1C(=O)NC(C)(C)C(=O)NC(C)(C)C(=O)N1CCC[C@@H]1C(=O)NC(C)(C)C(=O)NC(C)(C)C(=O)N1CCC[C@H]1C(=O)N[C@@H](C)C(=O)NC(C)(C)C(=O)NCCC(=O)N[C@@H](C)C(=O)NC(C)(C)C(=O)NC(C)(C)C(=O)NCCC(=O)NC(C)(C)C(=O)NC(C)(C)C(=O)NC(C)(C)C(=O)N[C@@H](C)C(=O)NCCC(=O)O | – | – | – | – | – | – | – | Activity (SK-MEL-5 [8]): Active; Activity (SK-MEL-5 [9]): Active; Activity (SK-MEL-5 [10]): inactive
C[C@H](CCC(=O)O)C[C@H](C)C[C@H](C)C(=O)/C=C(\O)[C@H](C)C[C@H](C)C/C=C/[C@@H](C)[C@@H](O)[C@@H](C)[C@@H](O)C[C@@H]1CC[C@@](C)([C@H]2CC[C@@](C)([C@@H](C)O)O2)O1 | – | – | – | – | – | – | – | Activity (SK-MEL-5 [11]): Active
CCCCCCCCCC(=O)NC(C)(C)C(=O)N1CCC[C@H]1C(=O)NC(C)(C)C(=O)NC(C)(C)C(=O)N1CCC[C@H]1C(=O)NC(C)(C)C(=O)NC(C)(C)C(=O)N1CCC[C@H]1C(=O)N[C@@H](C)C(=O)NC(C)(C)C(=O)NCCC(=O)N[C@@H](C)C(=O)NC(C)(C)C(=O)NC(C)(C)C(=O)NCCC(=O)NC(C)(C)C(=O)NC(C)(C)C(=O)NC(C)(C)C(=O)N[C@@H](C)C(=O)NCCC(=O)O (Decanoyl-[Aib]P[Aib][Aib]P[Aib][Aib]PA[Aib][βAla]A[Aib][Aib][βAla][Aib][Aib][Aib]A[βAla]-OH) [listing 1 of 2 here] | 9.2 | 5.2 | 7 | – | – | – | – | EC50 at 48 h [2]: 30 µM; mortality at 48 h, 50 µM [12]: 100%
CCCCCCCCCC(=O)NC(C)(C)C(=O)N1CCC[C@H]1C(=O)NC(C)(C)C(=O)NC(C)(C)C(=O)N1CCC[C@H]1C(=O)NC(C)(C)C(=O)NC(C)(C)C(=O)N1CCC[C@H]1C(=O)N[C@@H](C)C(=O)NC(C)(C)C(=O)NCCC(=O)N[C@@H](C)C(=O)NC(C)(C)C(=O)NC(C)(C)C(=O)NCCC(=O)NC(C)(C)C(=O)NC(C)(C)C(=O)NC(C)(C)C(=O)N[C@@H](C)C(=O)NCCC(=O)O (Decanoyl-[Aib]P[Aib][Aib]P[Aib][Aib]PA[Aib][βAla]A[Aib][Aib][βAla][Aib][Aib][Aib]A[βAla]-OH) [listing 2 of 2 here] | – | – | – | 16 (≈ 8.76 µM) | 16 (≈ 8.76 µM) | 16 (≈ 8.76 µM) | 16 (≈ 8.76 µM) | –
CCCCCCCCCC(=O)NC(C)(C)C(=O)N1CCC[C@H]1C(=O)NC(C)(C)C(=O)NC(C)(C)C(=O)N1CCC[C@H]1C(=O)NC(C)(C)C(=O)NC(C)(C)C(=O)N1CCC[C@H]1C(=O)NC(C)(C)C(=O)NC(C)(C)C(=O)NCCC(=O)N[C@@H](C)C(=O)NC(C)(C)C(=O)NC(C)(C)C(=O)NCCC(=O)NC(C)(C)C(=O)NC(C)(C)C(=O)NC(C)(C)C(=O)N[C@@H](C)C(=O)NCCC(=O)O (Decanoyl-[Aib]P[Aib][Aib]P[Aib][Aib]P[Aib][Aib][βAla]A[Aib][Aib][βAla][Aib][Aib][Aib]A[βAla]-OH) [listing 1 of 2 here] | 8.2 | 6.1 | 10 | – | – | – | – | –
CCCCCCCCCC(=O)NC(C)(C)C(=O)N1CCC[C@H]1C(=O)NC(C)(C)C(=O)NC(C)(C)C(=O)N1CCC[C@H]1C(=O)NC(C)(C)C(=O)NC(C)(C)C(=O)N1CCC[C@H]1C(=O)NC(C)(C)C(=O)NC(C)(C)C(=O)NCCC(=O)N[C@@H](C)C(=O)NC(C)(C)C(=O)NC(C)(C)C(=O)NCCC(=O)NC(C)(C)C(=O)NC(C)(C)C(=O)NC(C)(C)C(=O)N[C@@H](C)C(=O)NCCC(=O)O (Decanoyl-[Aib]P[Aib][Aib]P[Aib][Aib]P[Aib][Aib][βAla]A[Aib][Aib][βAla][Aib][Aib][Aib]A[βAla]-OH) [listing 2 of 2 here] | – | – | – | 16 (≈ 8.69 µM) | 16 (≈ 8.69 µM) | 16 (≈ 8.69 µM) | 16 (≈ 8.69 µM) | –
CCCCCCCCCCCC(=O)NC(C)(C)C(=O)N1CCC[C@H]1C(=O)NC(C)(C)C(=O)NC(C)(C)C(=O)N1CCC[C@H]1C(=O)NC(C)(C)C(=O)NC(C)(C)C(=O)N1CCC[C@H]1C(=O)NC(C)(C)C(=O)NC(C)(C)C(=O)NCCC(=O)N[C@@H](C)C(=O)NC(C)(C)C(=O)NC(C)(C)C(=O)NCCC(=O)NC(C)(C)C(=O)NC(C)(C)C(=O)NC(C)(C)C(=O)N[C@@H](C)C(=O)NCCC(=O)O (Lauroyl-[Aib]P[Aib][Aib]P[Aib][Aib]P[Aib][Aib][βAla]A[Aib][Aib][βAla][Aib][Aib][Aib]A[βAla]-OH) [listing 1 of 2 here] | 11.1 | 9.5 | 2 | – | – | – | – | –
CCCCCCCCCCCC(=O)NC(C)(C)C(=O)N1CCC[C@H]1C(=O)NC(C)(C)C(=O)NC(C)(C)C(=O)N1CCC[C@H]1C(=O)NC(C)(C)C(=O)NC(C)(C)C(=O)N1CCC[C@H]1C(=O)NC(C)(C)C(=O)NC(C)(C)C(=O)NCCC(=O)N[C@@H](C)C(=O)NC(C)(C)C(=O)NC(C)(C)C(=O)NCCC(=O)NC(C)(C)C(=O)NC(C)(C)C(=O)NC(C)(C)C(=O)N[C@@H](C)C(=O)NCCC(=O)O (Lauroyl-[Aib]P[Aib][Aib]P[Aib][Aib]P[Aib][Aib][βAla]A[Aib][Aib][βAla][Aib][Aib][Aib]A[βAla]-OH) [listing 2 of 2 here] | – | – | – | 8 (≈ 4.28 µM) | 8 (≈ 4.28 µM) | 4 (≈ 2.14 µM) | 16 (≈ 8.56 µM) | –
CC[C@H](C)C[C@H](C)CCCCCCCCC(=O)N[C@H]1C[C@@H](O)[C@@H](NCCN)NC(=O)[C@@H]2[C@@H](O)CCN2C(=O)[C@H]([C@H](O)CCN)NC(=O)[C@H]([C@H](O)[C@@H](O)c2ccc(O)cc2)NC(=O)[C@@H]2C[C@@H](O)CN2C(=O)[C@H]([C@@H](C)O)NC1=O [CASPOFUNGIN] | – | – | – | – | – | – | 2 (≈ 1.83 µM) | –
NC[C@H]1O[C@H](O[C@H]2[C@H](O)[C@@H](O[C@H]3O[C@H](CO)[C@@H](O)[C@H](N)[C@H]3O)[C@H](N)C[C@@H]2N)[C@H](O)[C@@H](O)[C@@H]1O [KANAMYCIN] | – | – | – | – | – | 1 (≈ 2.06 µM) | – | –
